CHO parental Ca: signal in parental CHO cells, OX1R antagonist counter-screen; inhibition, % at 5.6 µM; AID 463079; hit rate 0.63% among 330,000; parental CHO-K1, ATP-induced calcium, Fluo-8 fluorescence;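 active = inhibition above that plate's mean sample inhibition plus 3 SD, cut at about 26% in these data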
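Assay system: parental CHO cells; Read-out basis: percent inhibition of ATP-evoked calcium rise, normalized to controls; Benchmarks: ATP and no-ATP DMSO wells; Compound dosing: single nominal dose of 5.6 µM per compound; Signal: Fluo-8 calcium dye fluorescence; Also added: ATP as calcium-mobilizing challenge; Repeats: singlicate.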
GPR7 antagonist: human neuropeptides B/W receptor 1 antagonism; inhibition, % at 4.4 µM; GPR7-expressing cells, fluorescence antagonist assay; hit rate 1.1% among 290,000; in the data active = inhibition above about 16%, passing the limit was not always enough;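 also: cells stimulated with the agonist NPW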
Target sequence (P48145 whole entry, looked up): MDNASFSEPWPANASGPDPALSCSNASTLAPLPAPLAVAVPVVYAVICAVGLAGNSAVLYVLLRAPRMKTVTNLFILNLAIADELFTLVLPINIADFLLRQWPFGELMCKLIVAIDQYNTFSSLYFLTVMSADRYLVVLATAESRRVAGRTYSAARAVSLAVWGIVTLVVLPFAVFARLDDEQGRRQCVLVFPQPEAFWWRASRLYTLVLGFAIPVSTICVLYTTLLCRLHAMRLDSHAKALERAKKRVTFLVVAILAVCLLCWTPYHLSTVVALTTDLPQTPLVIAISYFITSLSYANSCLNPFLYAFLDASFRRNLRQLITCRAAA
GalR3 antagonist: human GalR3 antagonism. O60755. HEK293 GalR3-CNG cAMP membrane potential fluorescence; galR3 body fused to GalR1 C-terminus. inhibition, % at 3 µM. hit rate 0.44% among 360,000;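 active = inhibition above the screen-wide average plus 3 SD, cut at about 13% in these data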;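 also: forskolin and galanin both at EC90 stimulate the cells; cAMP rise reported by CNG channel membrane potential dye signal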
Target sequence (O60755 1-299 limits assumed): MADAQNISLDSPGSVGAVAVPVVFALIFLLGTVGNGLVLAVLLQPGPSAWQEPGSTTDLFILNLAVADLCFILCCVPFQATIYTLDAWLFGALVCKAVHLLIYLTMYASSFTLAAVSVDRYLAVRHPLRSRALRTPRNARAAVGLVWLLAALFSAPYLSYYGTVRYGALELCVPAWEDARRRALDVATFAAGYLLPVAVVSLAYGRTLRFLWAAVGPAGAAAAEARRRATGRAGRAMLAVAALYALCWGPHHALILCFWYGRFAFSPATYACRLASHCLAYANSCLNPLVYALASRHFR
OX1R antag-1: blocks the human orexin 1 receptor. O43613. OX1R-expressing cells, FRET antagonist read-out. inhibition, % at 6.6 µM. hit rate 1.8% among 330,000; in the data active = inhibition mostly above about 38%, no sharp cut-off; inactive = mostly below about 40%
OX1R antag-2: blocks the human orexin 1 receptor | CHO/OX1R cells, Fluo-8 calcium fluorescence, orexin A | inhibition, % at 5 µM | hit rate 0.43% among 330,000;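 active = inhibition above its plate's threshold, mean inhibition of all tested compounds on the plate plus 3 SD, cut at about 37% in these data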
GPR7 antag conf: confirmation of human GPR7 antagonists; shares compounds with GPR7 antagonist; inhibition, % at 4.4 µM; hit rate 52% among 2,400; AID 1952; GPR7-expressing cells, calcium fluorescence antagonist mode; in the data active = inhibition above about 24%;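 also: stimulated with the GPR7 agonist NPW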
MCHR1 antagonist: MCHR1 (human) antagonism in GPR7 counter-screen | shares compounds with GPR7 antagonist | MCHR1-expressing cells, fluorescence antagonist assay | inhibition, % at 4.4 µM | hit rate 62% among 2,400; in the data active = inhibition above about 22%
Of the large screens only hits and unclear results are named; the others gave an inactive call (follow-up assays come after a bar, where shown). Rows were chosen to be rich in hits. Some 3.1% of all compounds tested hit in one or more screens of this group.

N#C/C(=C\c1ccc(Sc2ccc(Cl)cc2)o1)c1nc2ccccc2[nH]1	none
CCOC(=O)N1CCC(n2c(SCC(=O)NCCc3ccc(S(N)(=O)=O)cc3)nc3ccccc3c2=O)CC1	GPR7 antagonist 43 | GPR7 antag conf inactive | MCHR1 antagonist inactive
CN(C(=O)COC(=O)c1cc(S(=O)(=O)N2CCOCC2)c(Cl)cc1Cl)C1CCS(=O)(=O)C1 (stereo unspecified)	GPR7 antagonist 26 | GPR7 antag conf inactive | MCHR1 antagonist inactive
COCCSc1ccccc1C(=O)Nc1ccncc1	GPR7 antagonist 57 | GPR7 antag conf inactive | MCHR1 antagonist inactive
CCN1CCN(c2ccc(S(=O)(=O)N3CCCCC3)cc2NC(=O)COc2ccc(Cl)c(C)c2)CC1	GPR7 antagonist 23 | GPR7 antag conf 51 | MCHR1 antagonist 43
Cn1nnnc1SCCNCc1cc(Cl)ccc1OCc1ccccc1	GPR7 antagonist 24 | GPR7 antag conf inactive | MCHR1 antagonist 44
COc1ccccc1CNCc1cc(OC)c(OC)cc1OC	none
Fc1ccc(Cn2nnnc2C(c2ccc(Cl)cc2)N2CCSCC2)cc1 (stereo unspecified)	GPR7 antagonist 34.0 | GPR7 antag conf 39.7 | MCHR1 antagonist 26.6
O=[N+]([O-])c1ccc(NC(=S)NCc2ccc(F)cc2)cc1	CHO parental Ca 74, GPR7 antagonist 40 | GPR7 antag conf 59 | MCHR1 antagonist 71
O=C(c1cc(Cl)cc(Cl)c1)N1CCC(=O)N([C@H](COCc2ccccc2)Cc2ccccc2)CC1	none (no result: CHO parental Ca, GPR7 antagonist, OX1R antag-1, OX1R antag-2)
C#CCN(Cc1ccco1)C(=O)c1nnc2c3ccccc3n(S(=O)(=O)c3ccccc3)c2n1	none (no result: CHO parental Ca, GPR7 antagonist, OX1R antag-1, OX1R antag-2)
CCOc1ccc(NC(=O)CN(C)C(=O)C2CC(=O)N(Cc3ccco3)C2)cc1OCC (stereo unspecified)	none (no result: GPR7 antagonist)
O=C(c1ccc2c(c1)OCO2)N(c1ccc(Br)cc1)C1C=CS(=O)(=O)C1 (stereo unspecified)	none
COc1ccc(NC(=O)CN(C)C(=O)CSCC(=O)Nc2ccc(C)cc2)cc1	none (no result: GPR7 antagonist)
O=C(NCCCN1CCOCC1)c1ccccc1N1C(=O)[C@@H]2Cc3c([nH]c4ccccc34)C(c3cccc(Cl)c3)N2C1=O (stereo partly specified)	GPR7 antagonist 26.9 | GPR7 antag conf 25.5 | MCHR1 antagonist 34.7
COc1ccc(C(=O)/C=C/N(C)C)cc1	GPR7 antagonist 26.9 | GPR7 antag conf inactive | MCHR1 antagonist inactive
CCOC(=O)C(CNc1ccc(O)cc1)NC(=O)c1ccccc1 (stereo unspecified)	none (no result: CHO parental Ca, GPR7 antagonist, OX1R antag-1, OX1R antag-2)
O=C(CSc1nnc(COc2ccccc2)n1Cc1ccco1)Nc1ccc2c(c1)OCCO2	GPR7 antagonist 29.3 | GPR7 antag conf 31.4 | MCHR1 antagonist 33.5
O=[N+]([O-])c1ccc(NC(=S)NCCc2ccccc2)cc1	CHO parental Ca 51, GPR7 antagonist 47, OX1R antag-1 47 | GPR7 antag conf 61 | MCHR1 antagonist 59
CC(C)(O)C#Cc1ccc(CN2CCCC(CNC(=O)c3ccco3)C2)cc1 (stereo unspecified)	none
COc1ccc(-c2cnc(SCC(=O)Nc3ccc4c(c3)OCO4)n2Cc2ccco2)cc1	GPR7 antagonist 22.4 (no result: CHO parental Ca, OX1R antag-1, OX1R antag-2) | GPR7 antag conf 41.8 | MCHR1 antagonist 67.7
COc1cc(NC2c3ccccc3C(=O)N2Cc2ccc3c(c2)OCO3)cc(OC)c1OC (stereo unspecified)	GPR7 antagonist 26.3 (no result: GalR3 antagonist) | GPR7 antag conf inactive | MCHR1 antagonist inactive
Cc1c(C(=O)NCc2ccc3c(c2)OCO3)oc2ccc(Br)cc12	none
Cc1ccc(C2CC(c3ccccc3C)n3nc(N)nc3N2)cc1 (stereo unspecified)	GPR7 antagonist 26 | GPR7 antag conf inactive | MCHR1 antagonist inactive
CCC(NC(=O)c1cc(COc2ccc(F)cc2Cl)on1)c1ccncc1 (stereo unspecified)	GPR7 antagonist 30 (no result: CHO parental Ca, OX1R antag-1, OX1R antag-2) | GPR7 antag conf inactive | MCHR1 antagonist 47
CC(=O)c1ccc(N2CCN(CC(O)COC(c3ccccc3)c3ccccc3)CC2)cc1 (stereo unspecified)	GPR7 antagonist 27 | GPR7 antag conf 35 | MCHR1 antagonist 34
CCCCN(C)CC(O)Cn1cc(/C=C/C(=O)c2ccc(OCC)cc2)c2ccccc21 (stereo unspecified)	GPR7 antagonist 32 (no result: GalR3 antagonist) | GPR7 antag conf 36 | MCHR1 antagonist 55
C[C@H](c1ccccc1)N1C[C@@H](COCc2ccccc2)Oc2cccc(Oc3ccc(C(C)(C)C)cc3)c2S1(=O)=O	none (no result: CHO parental Ca, GPR7 antagonist, OX1R antag-1, OX1R antag-2)
CCN(CC(=O)Nc1c(F)cccc1F)C(=O)c1ccc(Cl)c(S(=O)(=O)N2CCCCC2)c1	GPR7 antagonist 35 | GPR7 antag conf inactive | MCHR1 antagonist 49
COc1ccccc1OCCNC(=O)c1ccc2c(c1)CCC2	none
CCCc1ccc2oc(C(=O)N3CCN(c4cnccn4)CC3)c(C)c2c1	none
O=C(Nc1ccc(Cl)cc1)c1cccc(NC2=NC3CS(=O)(=O)CC3S2)c1 (stereo unspecified)	GPR7 antagonist 24.1 (no result: GalR3 antagonist) | GPR7 antag conf inactive | MCHR1 antagonist inactive
Cc1ccc(NC(=O)CCN2C(=O)C3CCCCC3C2=O)cc1[N+](=O)[O-] (stereo unspecified)	none (no result: GPR7 antagonist)
COc1ccccc1CNCC(c1ccccc1)c1ccccc1	GPR7 antagonist 42 | GPR7 antag conf 46 | MCHR1 antagonist 34
CC(NC(=S)Nc1ccc(F)cc1)C(c1cccs1)N1CCOCC1 (stereo unspecified)	GPR7 antagonist 23 (no result: GalR3 antagonist) | GPR7 antag conf inactive | MCHR1 antagonist inactive
O=c1oc2ccccc2n1CCn1c2ccccc2c2nc3ccccc3nc21	none
CCOC(=O)CSc1nc(N2CCOCC2)c2c(c1C#N)CC(C)(C)OC2	none
CC(C)CCNC(=O)C(c1ccco1)N(Cc1cccs1)C(=O)Cn1nnc2ccccc21 (stereo unspecified)	GPR7 antagonist 33 (no result: CHO parental Ca, OX1R antag-1, OX1R antag-2) | GPR7 antag conf inactive | MCHR1 antagonist inactive
CCOC(=O)COc1c(Cl)cc(C2NC(=S)NC(c3ccccc3)=C2C(C)=O)cc1OC (stereo unspecified)	GPR7 antagonist 24 | GPR7 antag conf 28 | MCHR1 antagonist inactive
C#CCOc1ccc2ccccc2c1/C=C(/C#N)c1ccc(C(=O)O)cc1	none
COc1ccc(NC(=O)c2cc3c(CO)cnc(C)c3oc2=Nc2cc(OC)cc(OC)c2)cc1	GPR7 antagonist 37 | GPR7 antag conf inactive | MCHR1 antagonist inactive
COc1ccccc1-c1ccc(SCc2cccc(C)c2)nn1	CHO parental Ca 48, GPR7 antagonist 64 | GPR7 antag conf 41 | MCHR1 antagonist 74
COc1cccc(C2CC(c3ccc(Cl)cc3Cl)n3nc(N)nc3N2)c1 (stereo unspecified)	GPR7 antagonist 27 | GPR7 antag conf inactive | MCHR1 antagonist inactive
COc1ccc2[nH]c3c(=O)n(CCCC(=O)NC4CCCCC4C)c(=S)[nH]c3c2c1 (stereo unspecified)	GPR7 antagonist 22 | GPR7 antag conf inactive | MCHR1 antagonist inactive
COc1cccc(-n2ccnc2SCC(=O)Nc2cc(OC)ccc2OC)c1	GPR7 antagonist 38.3 | GPR7 antag conf inactive | MCHR1 antagonist 37.7
COc1cc(/C=N/Nc2snc(SC)c2C#N)cc(OC)c1OC	none
COc1ccc(S(=O)(=O)N2CCN(CC(=O)Nc3cccc(OC)c3)CC2)cc1	GPR7 antagonist 35 | GPR7 antag conf 25 | MCHR1 antagonist inactive

High-throughput results: PubChem BioAssay, The Scripps Research Institute Molecular Screening Center
